The record followed here is ChEMBL document CHEMBL4130550, “Antiproliferative Dimeric Aporphinoid Alkaloids from the Roots of Thalictrum cultratum” (J Nat Prod, 2017).

Calls of active or inactive are those of the source. The rule behind the calls is not given here.

Test [1] has as its system HL-60. The experiment in a line: Induction of apoptosis in human HL60 cells assessed as live cells at 1.5 uM after 48 hrs by Annexin-V-FITC/propidium iodide staining based flow cytometric method (reference value: 94.19%). In kind it is functional. Background: Flow cytometry measures light scatter and fluorescence of single cells or particles in a stream.
In test [2] the test system is HL-60. Put plainly: Induction of apoptosis in human HL60 cells assessed as late apoptotic cells at 1.5 uM after 24 hrs by Annexin-V-APC/7-AAD staining based flow cytometric method (reference value: 1.99%). Format: functional. Summed up:
(§1)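 HL-60 are seeded overnight in six-well plates, then treated in triplicate with 0.06, 0.3 or 1.5 μM, or untreated, for 24 h. Cells are washed in PBS and taken up in annexin V binding buffer. Annexin V-APC is added for 15 min in the dark at 25 °C, and 7-AAD just before flow cytometry. Early apoptosis is annexin V-APC only; late apoptosis is annexin V-APC/7-AAD.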

The test system of test [3] is HL-60. The experiment in a line: Induction of morphological changes in human HL60 cells assessed as chromatin condensation at 0.06 to 1.5 uM after 24 hrs by Hoechst 33258 staining based fluorescence microscopic analysis. In kind it is functional, cell-based.
For test [4], the system named is HL-60. The experiment in a line: Induction of mitochondrial membrane potential loss in human HL60 cells assessed as intact mitochondrial membrane potential at 0.06 uM after 24 hrs by JC1 staining based flow cytometric method (reference value: 99.42%). In kind it is functional.
Test [5] relates to HL-60. The experiment in a line: Induction of apoptosis in human HL60 cells assessed as late apoptotic cells at 1.5 uM after 48 hrs by Annexin-V-FITC/propidium iodide staining based flow cytometric method (reference value: 2.53%). Format: functional.
Another test relates to PC-3. Put plainly: Antiproliferative activity against human PC3 cells by MTT assay. In kind it is functional, cell-based. Put shortly:
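PC-3 (ATCC) in supplemented RPMI-1640 with 10% FBS at 37 °C, 5% CO2. Log-phase cells get graded concentrations in triplicate. MTT (5 mg/mL solution) is added for a further 4 h, then dissolved in DMSO and read at 490 nm. IC50 is from the average of three parallel experiments. Negative reference is 0.1% DMSO.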
(Tetrazolium assays rely on reduction of a dye to a coloured formazan, in cell work by metabolically active cells.)

Test [6] has as its system HL-60. Put plainly: Cell cycle arrest in human HL60 cells assessed as accumulation at G2 phase at 1.5 uM after 24 hrs by propidium iodide staining based flow cytometric method (reference value: 30.93%). In kind it is functional.
Test [7] relates to HL-60. Put plainly: Induction of apoptosis in human HL60 cells at 1.5 uM by Annexin-V-FITC/propidium iodide staining based flow cytometric method. As to conditions: TDE = time-dependent effect. Format: functional, cell-based.
Test [8] concerns HL-60. Put plainly: Cell cycle arrest in human HL60 cells assessed as accumulation at G2 phase at 0.06 uM after 24 hrs by propidium iodide staining based flow cytometric method (reference value: 30.93%). In kind it is functional.
The test system of test [9] is HL-60. Put plainly: Induction of apoptosis in human HL60 cells assessed as live cells at 1.5 uM after 24 hrs by Annexin-V-APC/7-AAD staining based flow cytometric method (reference value: 95.31%). Format: functional. Summed up: as §1
Test [10] concerns HL-60. Put plainly: Cell cycle arrest in human HL60 cells assessed as accumulation at G1 phase at 0.3 uM after 24 hrs by propidium iodide staining based flow cytometric method (reference value: 43.32%). In kind it is functional.
The test system of test [11] is HL-60. The experiment in a line: Induction of apoptosis in human HL60 cells assessed as necrotic cells at 0.3 uM after 24 hrs by Annexin-V-APC/7-AAD staining based flow cytometric method (reference value: 0.44%). Format: functional. Summed up:
as §1

Test [12] deals with HL-60. Put plainly: Induction of apoptosis in human HL60 cells assessed as necrotic cells at 1.5 uM after 24 hrs by Annexin-V-FITC/propidium iodide staining based flow cytometric method (reference value: 0.47%). In kind it is functional.
Test [13] has as its system HL-60. The experiment in a line: Cell cycle arrest in human HL60 cells assessed as accumulation at G1 phase at 1.5 uM after 24 hrs by propidium iodide staining based flow cytometric method (reference value: 43.32%). In kind it is functional.
Test [14] concerns HL-60. The experiment in a line: Cell cycle arrest in human HL60 cells assessed as accumulation at S phase at 0.3 uM after 24 hrs by propidium iodide staining based flow cytometric method (reference value: 25.75%). Format: functional.
The test system of test [15] is HL-60. Put plainly: Induction of morphological changes in human HL60 cells assessed as cell shrinkage at 0.06 to 1.5 uM after 24 hrs by Hoechst 33258 staining based fluorescence microscopic analysis. In kind it is functional.

As a reminder, the IC50 is the concentration that gives 50% inhibition. For `COc1cc2c(c(Oc3ccc(C[C@H]4c5cc(OC)c6c(c5CCN4C)OCO6)cc3)c1OC)C[C@H]1c3c(c(OC)c(OC)c(OC)c3-2)CCN1C`, the Activity with HL-60 [1] was 52.96%; in the test with HL-60 [2], 47.95%; in the test with HL-60 [4] it was 75.9%; in the test on HL-60 [5], 17.69%; in the test on HL-60 [6], 18.53%; in the test with HL-60 [7] it was “Tde”. In addition, the Activity in the test on HL-60 [8] worked out at 24.33%; in the test on HL-60 [9], 35.77%; with HL-60 [10], 36.01%; in the test with HL-60 [11], 1.2%; with HL-60 [12] it was 0.14%; in the test on HL-60 [13], 33.02%. Also, in the test on HL-60 [14], the Activity came out at 42.51%. For the same molecule, the outcome with HL-60 [3] and in the test on HL-60 [15] was Active. Besides, the IC50 in the test with PC-3 was determined as 5.59 µM.
